In ChEMBL document CHEMBL1125684, “Novel site-directed affinity ligands for GABA-gated chloride channels: synthesis, characterization, and molecular modeling of 1-(isothiocyanatophenyl)-4-tert-butyl-2,6,7-trioxabicyclo[2.2.2]octanes ” (J Med Chem, 1991):

Experiments:
[1] = biological target: GABA-A receptor; anion channel; assay: Apparent affinity by displacement of preincubated [35S]TBPS from rat cortical homogenates at 2400 nM
How it was run: (§1)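 Cortical homogenate (twice-washed, 1:15) pretreated 1 h on ice with acylator (60 nM or 600–2400 nM) plus 200 mM NaCl. It was then washed five times by centrifugation in pH 7.4 phosphate/100 mM NaCl and resuspended chloride-free. Saturation binding used 2–5 nM [35S]TBPS with 0–160 nM unlabeled TBPS, 200 mM NaCl, 2 h at 25 °C. Nonspecific binding was defined by 20 µM picrotoxinin. Kd and Bmax came from Scatchard plots, mean of 3–5 experiments.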

[2] = biological target: T1, GABA-A receptor; anion channel (Rattus norvegicus) (UniProt O09028+P15431+P18506+P18508+P19969+P20236+P23574+P23576+P28471+P28473+P30191+P62813+P63079+P63138+Q91ZM7+Q9ES14); assay: Displacement of [35S]TBPS binding to rat cortical homogenates (control); how it was run: as §1
[3] = biological target: T1, GABA-A receptor; anion channel (Rattus norvegicus); assay: Displacement of [35S]TBPS binding to rat cortical homogenates at 1200 nM; how it was run: as §1
[4] = biological target: T1, GABA-A receptor; anion channel (Rattus norvegicus); assay: Displacement of [35S]TBPS binding to rat cortical homogenates at 1500 nM; how it was run: as §1
[5] = biological target: T1, GABA-A receptor; anion channel (Rattus norvegicus); assay: Displacement of [35S]TBPS binding to rat cortical homogenates at 2400 nM; how it was run: as §1
[6] = biological target: T1, GABA-A receptor; anion channel (Rattus norvegicus); assay: Displacement of [35S]TBPS binding to rat cortical homogenates at 600 nM; how it was run: as §1
[7] = biological target: GABA-A receptor; anion channel; assay: Inhibition of [35S]TBPS binding to rat cortical membranes; type: cell membranes, Membrane
How it was run: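 Coincubation: 5 nM [35S]TBPS and acylator (5–1000 nM or 50–10000 nM, depending on ligand) were added simultaneously to washed cortical homogenate. Incubation was in pH 7.4 potassium phosphate with 200 mM NaCl, 2 h at 25 °C. Binding was read by filtration and scintillation, with nonspecific binding defined by 20 µM picrotoxinin. Inhibition was taken as percent of control; N ≥ 3.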

[8] = biological target: GABA-A receptor; anion channel; assay: Inhibition of [35S]-TBPS binding to rat cortical membranes after 60 minute pre-incubation with radioligand; type: cell membranes, Membrane
How it was run: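 Washed cortical homogenate was incubated with 5 nM [35S]TBPS for 60 min before acylator was added, in pH 7.4 potassium phosphate with 200 mM NaCl at 25 °C. Bound radioligand was collected by GF/B filtration and counted by scintillation. Nonspecific binding was defined by 20 µM picrotoxinin. Inhibition was expressed as percent of control binding without acylator; N ≥ 1.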

[9] = biological target: GABA-A receptor; anion channel; assay: Apparent affinity by displacement of pre-incubated [35S]-TBPS from rat cortical homogenates (control); how it was run: as §1
[10] = biological target: GABA-A receptor; anion channel; assay: Apparent affinity by displacement of preincubated [35S]TBPS from rat cortical homogenates at 1200 nM; how it was run: as §1
[11] = biological target: GABA-A receptor; anion channel; assay: Apparent affinity by displacement of preincubated [35S]-TBPS from rat cortical homogenates at 1500 nM; how it was run: as §1
[12] = biological target: GABA-A receptor; anion channel; assay: Apparent affinity by displacement of pre-incubated [35S]-TBPS from rat cortical homogenates at 600 nM; how it was run: as §1
[13] = biological target: Gamma-aminobutyric acid receptor subunit gamma-1 (Rattus norvegicus) (UniProt P23574); assay: Displacement of [35S]TBPS binding to rat cortical homogenates at 60 nM; how it was run: as §1
[14] = biological target: Gamma-aminobutyric acid receptor subunit gamma-1 (Rattus norvegicus, UniProt P23574); assay: Apparent affinity by displacement of preincubated [35S]TBPS from rat cortical homogenates at 60 nM; how it was run: as §1
Sequence of Gamma-aminobutyric acid receptor subunit gamma-1 (P23574 whole entry): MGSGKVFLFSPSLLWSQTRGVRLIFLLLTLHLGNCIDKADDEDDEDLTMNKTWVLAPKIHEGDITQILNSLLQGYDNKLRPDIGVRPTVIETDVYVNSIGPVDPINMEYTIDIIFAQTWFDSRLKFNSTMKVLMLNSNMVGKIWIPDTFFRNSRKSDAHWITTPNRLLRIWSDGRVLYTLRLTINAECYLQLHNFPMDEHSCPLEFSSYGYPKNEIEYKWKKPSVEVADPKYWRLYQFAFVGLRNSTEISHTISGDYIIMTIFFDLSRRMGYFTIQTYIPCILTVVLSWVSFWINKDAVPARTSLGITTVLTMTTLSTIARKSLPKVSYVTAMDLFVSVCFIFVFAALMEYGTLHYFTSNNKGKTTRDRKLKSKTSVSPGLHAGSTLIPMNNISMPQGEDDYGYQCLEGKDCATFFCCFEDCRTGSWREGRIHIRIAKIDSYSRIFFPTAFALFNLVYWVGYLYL

Sequence of Gamma-aminobutyric acid receptor subunit gamma-1 (Rattus norvegicus) (P23574 whole entry): as above

SMILES | Kd [1] [nM] | Bmax [2] [fM assay-1] | Bmax [3] [fM assay-1] | Bmax [4] [fM assay-1] | Bmax [5] [fM assay-1] | Bmax [6] [fM assay-1] | IC50 [7] [nM] | IC50 [8] [nM] | Kd [9] [nM] | Kd [10] [nM] | Kd [11] [nM] | Kd [12] [nM] | Bmax [13] [fM assay-1] | Kd [14] [nM]
CC(C)(C)C12COC(c3cccc(N=C=S)c3)(OC1)OC2 | 73.8 | 1080 | 889 | 928 | 1010 | 925 | 570 | 5400 | 35.3 | 51.8 | 55.8 | 44.5 |  | 
CC(C)(C)C12COC(c3ccc(N=C=S)cc3)(OC1)OC2 |  | 955 |  |  |  |  | 62 | 90 | 47 |  |  |  | 644 | 72.2
CC(C)(C)C12COC(c3ccccc3N=C=S)(OC1)OC2 | 58 | 963 | 817 | 869 | 1030 | 915 | 609 | 7500 | 46.7 | 50.7 | 56.3 | 57.3 |  | 
